Measurements as given in ChEMBL document CHEMBL1131182, “Anti-AIDS agents. 34. Synthesis and structure-activity relationships of betulin derivatives as anti-HIV agents” (J Med Chem, 1998).

What was measured:
H9 [1] = assay: Anti-HIV activity was measured in […] by MAGI assay; assay type: functional, cell-based; details: Homo sapiens
Procedure, shortened: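 HeLa-CD4/β-gal cells were plated at 10 000/well in DMEM with G418 500 µg/mL and hygromycin 250 µg/mL for 1 day. They were then infected with virus dilutions in the presence of varying drug for 2 days at 37 °C. Cells were fixed (1% formaldehyde, 0.2% glutaraldehyde) and stained with X-gal 0.4 mg/mL. Blue cells were counted, and EC50 was taken as a 50% reduction in infected cells.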

H9 [2] = assay: Anti-HIV activity against acutely infected H9 lymphocytes. Activity expressed as concentration of compound toxic to 50% of mock-infected H9 cells.; assay type: functional, cell-based; details: Homo sapiens
Procedure, shortened: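 Uninfected H9 cells were exposed to DMSO-dissolved samples (screen 100, 20, 4, 0.8 µg/mL final) for 4 days at 37 °C, 5% CO2. Remaining cells were counted with a counter against medium-only controls. IC50 is the concentration toxic to 50% of mock-infected cells; at least two experiments averaged.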

H9 [3] = assay: Anti-HIV activity against acutely infected H9 lymphocytes. Activity expressed as concentration of compound able to suppress HIV replication by 50%.; assay type: functional, cell-based; details: Homo sapiens
Procedure, shortened: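 H9 cells (RPMI 1640, 10% FCS, L-glutamine, 37 °C, 5% CO2, log phase) infected 1 h with HIV-1 IIIB at MOI 0.1-0.01, washed and plated at 4 × 10^5 cells/mL with DMSO-dissolved samples (screen 100, 20, 4, 0.8 µg/mL final, further dilutions for actives). After 4 days, supernatant p24 was measured by antigen-capture ELISA against a standard curve. EC50 is 50% suppression of replication; at least two experiments averaged.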

[4] = Therapeutic Index is the […] of the IC50 to that of EC50; assay type: cell-based; details: human, H9 cells; read-out: TI

EC50 (H9 [1]) | EC50 (H9 [3]) | SMILES | IC50 (H9 [2]) | selectivity ratio [4]
0.037 µM |  | Cc1cn([C@H]2C[C@H](N=[N+]=[N-])[C@@H](CO)O2)c(=O)[nH]c1=O [ZIDOVUDINE] |  | 
 | 3.8 µM | C=C(C)[C@@H]1CC[C@]2(COC(=O)CCCC(=O)O)CC[C@]3(C)[C@H](CC[C@@H]4[C@@]5(C)CC[C@H](OC(=O)CCCC(=O)O)C(C)(C)[C@@H]5CC[C@]43C)[C@@H]12 | 25.8 µM | 6.8
 | 0.045 µM | C=C(COC(=O)CC(C)(C)CC(=O)O)[C@@H]1CC[C@]2(COC(=O)CC(C)(C)CC(=O)O)CC[C@]3(C)[C@H](CC[C@@H]4[C@@]5(C)CC[C@H](OC(=O)CC(C)(C)CC(=O)O)C(C)(C)[C@@H]5CC[C@]43C)[C@@H]12 | 17.5 µM | 389
